≈ marks a conversion by molar mass, not a printed value.
How the values were obtained:
[1] = system: Aspergillus niger; assay: Antifungal activity against Aspergillus niger ATCC 6275 after 24 hrs by broth microdilution method; format: functional; conditions: ATCC 6275, 24 h
[2] = system: A549; assay: Cytotoxicity against human A549 cells assessed as cell viability at 250 uM by MTT assay; format: cell-based; conditions: a549, 250 µM
Method in brief: (§1)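 A549 lung adenocarcinoma cells grown with fetal bovine serum. Compounds held as 10 mM DMSO stocks at −20 °C and diluted in culture medium before treatment (50–250 µM). Viability read by MTT assay against untreated cells and DMSO vehicle control. Two experiments, each with triplicate readings.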

[3] = system: Saccharomyces cerevisiae; assay: Antifungal activity against Saccharomyces cerevisiae ATCC 9763 after 24 hrs by broth microdilution method; format: functional; conditions: ATCC 9763, 24 h
[4] = system: Staphylococcus aureus; assay: Antibacterial activity against Staphylococcus aureus ATCC 11632 after 24 hrs by broth microdilution method; format: functional; conditions: ATCC 11632, 24 h
Method in brief: (§2)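 Broth dilution in Mueller-Hinton broth. Tubes inoculated at 10⁵ cfu/mL and incubated 37 °C for 24 h. MIC taken as lowest concentration completely inhibiting growth. Media and media-plus-DMSO growth controls; ciprofloxacin and norfloxacin as reference standards.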

[5] = system: Klebsiella pneumoniae; assay: Antibacterial activity against Klebsiella pneumoniae ATCC 10031 after 24 hrs by broth microdilution method; format: functional; conditions: ATCC 10031, 24 h; method in brief: as §2
[6] = system: Bacillus subtilis; assay: Antibacterial activity against Bacillus subtilis ATCC 60511 after 24 hrs by broth microdilution method; format: functional; conditions: ATCC 60511, 24 h; method in brief: as §2
[7] = system: Pseudomonas aeruginosa; assay: Antibacterial activity against Pseudomonas aeruginosa ATCC 10145 after 24 hrs by broth microdilution method; format: functional; conditions: ATCC 10145, 24 h; method in brief: as §2
[8] = system: Enterococcus faecalis; assay: Antibacterial activity against Streptococcus faecalis ATCC 14506 after 24 hrs by broth microdilution method; format: functional; conditions: ATCC 14506, 24 h; method in brief: as §2
[9] = system: Mycobacterium tuberculosis; assay: Antimycobacterial activity against Mycobacterium tuberculosis H37Rv after 21 days by broth dilution assay; format: functional; conditions: 504 h
Method in brief: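 Frozen culture in Middlebrook 7H9 broth with 10% albumin-dextrose-catalase and 0.2% glycerol, thawed and diluted in broth to 10⁵ cfu/mL. Compounds dissolved in DMSO, twofold diluted in broth; final DMSO 1.3%. Tubes inoculated, incubated at 37 °C. Growth compared visually against drug-free and drug- and inoculum-free controls and isoniazid. MIC = lowest concentration inhibiting ≥99% of the starting bacterial population.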

[10] = system: Escherichia coli; assay: Antibacterial activity against Escherichia coli ATCC 10536 after 24 hrs by broth microdilution method; format: functional; conditions: ATCC 10536, 24 h; method in brief: as §2
[11] = system: Candida tropicalis; assay: Antifungal activity against Candida tropicalis ATCC 1369 after 24 hrs by broth microdilution method; format: functional; conditions: ATCC 1369, 24 h
[12] = Cytotoxicity against human A549 cells assessed as cell viability at 250 uM by MTT assay relative to control; format: cell-based; conditions: read-out: Activity; method in brief: as §1

**Q.** Which results are given for CC(C)c1csc(-c2nnc3n2NC(c2ccc(F)cc2F)S3)n1 (centres undefined)?
**A.** MIC [1]: 31.2 µg/mL (≈ 85.5 µM); Activity [2]: Toxic; MIC [3]: 62.5 µg/mL (≈ 171 µM); MIC [4]: 8 µg/mL (≈ 21.9 µM); MIC [5]: 31.2 µg/mL (≈ 85.5 µM); MIC [6]: 4 µg/mL (≈ 10.9 µM); MIC [7]: 16 µg/mL (≈ 43.8 µM); MIC [8]: 4 µg/mL (≈ 10.9 µM); MIC [9]: 4 µg/mL (≈ 10.9 µM); MIC [10]: 16 µg/mL (≈ 43.8 µM); MIC [11]: 125 µg/mL (≈ 342 µM)

**Q.** With CC(C)c1csc(-c2nn(CN3CCN(C)CC3)c(=S)n2/N=C/c2ccc(N(C)C)cc2)n1 as the molecule, how does the MIC [1] read?
**A.** 8 µg/mL (≈ 16.5 µM)

**Q.** And the MIC [3]?
**A.** 16 µg/mL (≈ 33 µM)

**Q.** And the MIC [4]?
**A.** 31.2 µg/mL (≈ 64.5 µM)

**Q.** And the viability at 250 µM [12]?
**A.** 50%

**Q.** What about the MIC [5] of the same molecule?
**A.** 4 µg/mL (≈ 8.25 µM)

**Q.** And the MIC [6]?
**A.** 8 µg/mL (≈ 16.5 µM)

**Q.** And the MIC [7]?
**A.** 31.2 µg/mL (≈ 64.5 µM)

**Q.** And the MIC [8]?
**A.** 4 µg/mL (≈ 8.25 µM)

**Q.** What about the MIC [9] of the same molecule?
**A.** 4 µg/mL (≈ 8.25 µM)

**Q.** What about the MIC [10] of the same molecule?
**A.** 16 µg/mL (≈ 33 µM)

**Q.** And the MIC [11]?
**A.** 31.2 µg/mL (≈ 64.5 µM)

**Q.** With COc1cc(/C=N/n2c(-c3nc(C(C)C)cs3)nn(CN3CCN(C)CC3)c2=S)cc(OC)c1OC as the molecule, how does the MIC [1] read?
**A.** 16 µg/mL (≈ 30.1 µM)

**Q.** And the MIC [3]?
**A.** 125 µg/mL (≈ 235 µM)

**Q.** And the MIC [4]?
**A.** 16 µg/mL (≈ 30.1 µM)

**Q.** What about the viability at 250 µM [12] of the same molecule?
**A.** 50%

**Q.** And the MIC [5]?
**A.** 16 µg/mL (≈ 30.1 µM)

**Q.** What about the MIC [6] of the same molecule?
**A.** 4 µg/mL (≈ 7.52 µM)

**Q.** And the MIC [7]?
**A.** 31.2 µg/mL (≈ 58.8 µM)

**Q.** What about the MIC [8] of the same molecule?
**A.** 8 µg/mL (≈ 15 µM)

**Q.** What about the MIC [9] of the same molecule?
**A.** 8 µg/mL (≈ 15 µM)

**Q.** And the MIC [10]?
**A.** 8 µg/mL (≈ 15 µM)

**Q.** What about the MIC [11] of the same molecule?
**A.** 62.5 µg/mL (≈ 118 µM)

**Q.** For COc1ccc(C2=Nn3c(nnc3-c3nc(C(C)C)cs3)SC2)cc1, which MIC [1] is on record?
**A.** 16 µg/mL (≈ 43.1 µM)

**Q.** And the MIC [3]?
**A.** 16 µg/mL (≈ 43.1 µM)

**Q.** And the MIC [4]?
**A.** 8 µg/mL (≈ 21.5 µM)

**Q.** And the viability at 250 µM [12]?
**A.** 50%

**Q.** And the MIC [5]?
**A.** 16 µg/mL (≈ 43.1 µM)

**Q.** And the MIC [6]?
**A.** 8 µg/mL (≈ 21.5 µM)

**Q.** And the MIC [7]?
**A.** 8 µg/mL (≈ 21.5 µM)

**Q.** And the MIC [8]?
**A.** 4 µg/mL (≈ 10.8 µM)

**Q.** And the MIC [9]?
**A.** 4 µg/mL (≈ 10.8 µM)

**Q.** What about the MIC [10] of the same molecule?
**A.** 16 µg/mL (≈ 43.1 µM)

**Q.** What about the MIC [11] of the same molecule?
**A.** 31.2 µg/mL (≈ 84.1 µM)
